ChEMBL document CHEMBL2016552, “Pyrazine-based Syk kinase inhibitors” (Bioorg Med Chem Lett, 2012)
Values after ≈ are worked out from the molar mass of the structure shown.

Tests used:
LAD2 [1] = experiment: Inhibition of IgE-mediated human LAD2 cell degranulation assessed as beta-hexosaminidase release using p-nitrophenyl-N-acetyl-D-glucosamide as substrate preincubated for 30 mins measured 90 mins after substrate addition by spectrophotometric analysis
LAD2 [2] = experiment: Inhibition of IgE-mediated human LAD2 cell degranulation assessed as beta-hexosaminidase release using p-nitrophenyl-N-acetyl-D-glucosamide as substrate at 1 uM preincubated for 30 mins measured 90 mins after substrate addition by spectrophotometric analysis; assay type: functional
In short: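 LAD2 mast cells sensitised overnight (37°, 5% CO2) in StemPro-34 with 2 mM glutamine and 100 ng/ml SCF plus 100 ng/ml biotin-IgE. Cells washed into release buffer (0.025% BSA), 10,000/well, compound 30 min, then streptavidin 125 ng/ml for 30 min. Supernatants and freeze-thaw lysates incubated with 1 mM substrate (citrate, pH 4.5) 90 min at 37°C. Stopped with 0.4 M glycine pH 10.0; A405 read.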

[3] = Apparent permeability across basolateral to apical side in human Caco2 cells; assay type: ADME, cell-based; details: Caco-2
[4] = molecular target: Tyrosine-protein kinase SYK (Homo sapiens, UniProt P43405); experiment: Inhibition of human recombinant […] using poly-GT as substrate and [33P]ATP after 40 mins by beta counting
[5] = Aqueous solubility of the compound at pH 7.4; assay type: physicochemical
[6] = Lipophilicity, log D of the compound at pH 7.4; assay type: physicochemical; details: buffer
[7] = molecular target: T1, Tyrosine-protein kinase Lyn (Homo sapiens, UniProt P07948); experiment: Inhibition of human Lyn
CHO = experiment: Cytotoxicity against CHO cells; assay type: cell-based, Cricetulus griseus; details: chinese hamster
[8] = Apparent permeability across apical to basolateral side in human Caco2 cells; assay type: ADME, cell-based; details: Caco-2
[9] = molecular target: Tyrosine-protein kinase BTK (Homo sapiens) (UniProt Q06187); details: 1 uM
[10] = molecular target: Calcium/calmodulin-dependent protein kinase type II subunit delta (Homo sapiens) (UniProt Q13557); details: 1 uM
[11] = molecular target: Serine/threonine-protein kinase Chk1 (Homo sapiens) (UniProt O14757); details: 1 uM
[12] = molecular target: Casein kinase I isoform delta (Homo sapiens) (UniProt P48730); details: 1 uM
[13] = molecular target: Focal adhesion kinase 1 (Homo sapiens) (UniProt Q05397); details: 1 uM
[14] = molecular target: Glycogen synthase kinase-3 beta (Homo sapiens) (UniProt P49841); details: 1 uM
[15] = molecular target: Inhibitor of nuclear factor kappa-B kinase subunit beta (Homo sapiens) (UniProt O14920); details: 1 uM
[16] = molecular target: Tyrosine-protein kinase ITK/TSK (Homo sapiens) (UniProt Q08881); details: 1 uM
[17] = molecular target: Mitogen-activated protein kinase 10 (Homo sapiens) (UniProt P53779); details: 1 uM
[18] = molecular target: Hepatocyte growth factor receptor (Homo sapiens) (UniProt P08581); details: 1 uM
[19] = molecular target: Dual specificity mitogen-activated protein kinase kinase 6 (Homo sapiens) (UniProt P52564); details: 1 uM
[20] = molecular target: 3-phosphoinositide-dependent protein kinase 1 (Homo sapiens) (UniProt O15530); details: 1 uM
[21] = molecular target: Protein kinase C beta type (Homo sapiens) (UniProt P05771); details: 1 uM
[22] = molecular target: Protein kinase C gamma type (Homo sapiens) (UniProt P05129); details: 1 uM
[23] = molecular target: Protein kinase C epsilon type (Homo sapiens) (UniProt Q02156); details: 1 uM
[24] = molecular target: MAP kinase-activated protein kinase 5 (Homo sapiens) (UniProt Q8IW41); details: 1 uM
[25] = molecular target: Protein-tyrosine kinase 2-beta (Homo sapiens) (UniProt Q14289); details: 1 uM
[26] = molecular target: Rho-associated protein kinase 2 (Homo sapiens) (UniProt O75116); details: 1 uM
[27] = molecular target: Mitogen-activated protein kinase kinase kinase 7 (TAK1) (Homo sapiens) (UniProt O43318); details: 1 uM
[28] = molecular target: Tyrosine-protein kinase ZAP-70 (Homo sapiens) (UniProt P43403); details: 1 uM
[29] = molecular target: ALK tyrosine kinase receptor (Homo sapiens) (UniProt Q9UM73); details: 1 uM
[30] = molecular target: Aurora kinase A (Homo sapiens) (UniProt O14965); details: 1 uM
[31] = molecular target: Tyrosine-protein kinase receptor UFO (Homo sapiens) (UniProt P30530); details: 1 uM
[32] = molecular target: Cyclin-dependent kinase 1/cyclin B1 (Homo sapiens) (UniProt P06493+P14635); details: 1 uM
[33] = molecular target: Proto-oncogene tyrosine-protein kinase Src (Homo sapiens) (UniProt P12931); details: 1 uM
[34] = molecular target: Fibroblast growth factor receptor 3 (Homo sapiens) (UniProt P22607); details: 1 uM
[35] = molecular target: Tyrosine-protein kinase Fgr (Homo sapiens) (UniProt P09769); details: 1 uM
[36] = molecular target: Vascular endothelial growth factor receptor 1 (Homo sapiens) (UniProt P17948); details: 1 uM
[37] = molecular target: Receptor-type tyrosine-protein kinase FLT3 (Homo sapiens) (UniProt P36888); details: 1 uM
[38] = molecular target: Macrophage colony-stimulating factor 1 receptor (Homo sapiens) (UniProt P07333); details: 1 uM
[39] = molecular target: Tyrosine-protein kinase Fyn (Homo sapiens) (UniProt P06241); details: 1 uM
[40] = molecular target: Glycogen synthase kinase-3 alpha (Homo sapiens) (UniProt P49840); details: 1 uM
[41] = molecular target: Tyrosine-protein kinase HCK (Homo sapiens) (UniProt P08631); details: 1 uM
[42] = molecular target: Tyrosine-protein kinase JAK2 (Homo sapiens) (UniProt O60674); details: 1 uM
[43] = molecular target: Tyrosine-protein kinase JAK3 (Homo sapiens) (UniProt P52333); details: 1 uM
[44] = molecular target: Tyrosine-protein kinase Lck (Homo sapiens) (UniProt P06239); details: 1 uM
[45] = molecular target: Serine/threonine-protein kinase pim-1 (Homo sapiens) (UniProt P11309); details: 1 uM
[46] = molecular target: Proto-oncogene tyrosine-protein kinase receptor Ret (Homo sapiens) (UniProt P07949); details: 1 uM
[47] = molecular target: Ribosomal protein S6 kinase alpha-6 (Homo sapiens) (UniProt Q9UK32); details: 1 uM
[48] = molecular target: High affinity nerve growth factor receptor (Homo sapiens) (UniProt P04629); details: 1 uM
[49] = molecular target: Tyrosine-protein kinase Yes (Homo sapiens) (UniProt P07947); details: 1 uM
[50] = molecular target: T1, Tyrosine-protein kinase Lyn; details: 1 uM

Sequence of Fibroblast growth factor receptor 3 (Homo sapiens) (P22607 23-806 limits assumed): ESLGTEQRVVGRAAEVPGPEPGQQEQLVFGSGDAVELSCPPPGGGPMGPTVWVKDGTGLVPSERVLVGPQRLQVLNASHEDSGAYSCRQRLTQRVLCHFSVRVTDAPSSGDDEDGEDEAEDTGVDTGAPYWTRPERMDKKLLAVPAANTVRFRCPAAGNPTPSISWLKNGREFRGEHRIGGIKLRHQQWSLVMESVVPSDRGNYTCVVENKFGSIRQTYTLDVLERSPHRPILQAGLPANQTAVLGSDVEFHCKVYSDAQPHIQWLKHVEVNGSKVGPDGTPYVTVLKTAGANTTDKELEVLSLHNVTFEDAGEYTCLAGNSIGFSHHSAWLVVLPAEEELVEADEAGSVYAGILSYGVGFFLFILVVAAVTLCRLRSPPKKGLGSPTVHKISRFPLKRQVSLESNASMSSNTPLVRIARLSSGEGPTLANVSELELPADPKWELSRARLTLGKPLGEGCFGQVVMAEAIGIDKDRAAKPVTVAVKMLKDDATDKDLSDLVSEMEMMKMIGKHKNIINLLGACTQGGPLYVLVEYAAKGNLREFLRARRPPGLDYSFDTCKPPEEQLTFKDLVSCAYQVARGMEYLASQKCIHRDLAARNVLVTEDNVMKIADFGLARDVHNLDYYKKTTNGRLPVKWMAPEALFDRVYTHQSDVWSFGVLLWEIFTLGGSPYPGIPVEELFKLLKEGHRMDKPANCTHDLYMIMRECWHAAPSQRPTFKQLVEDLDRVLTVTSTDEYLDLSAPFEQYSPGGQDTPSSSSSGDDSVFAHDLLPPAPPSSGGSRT
Sequence of Ribosomal protein S6 kinase alpha-6 (Homo sapiens) (Q9UK32 whole entry): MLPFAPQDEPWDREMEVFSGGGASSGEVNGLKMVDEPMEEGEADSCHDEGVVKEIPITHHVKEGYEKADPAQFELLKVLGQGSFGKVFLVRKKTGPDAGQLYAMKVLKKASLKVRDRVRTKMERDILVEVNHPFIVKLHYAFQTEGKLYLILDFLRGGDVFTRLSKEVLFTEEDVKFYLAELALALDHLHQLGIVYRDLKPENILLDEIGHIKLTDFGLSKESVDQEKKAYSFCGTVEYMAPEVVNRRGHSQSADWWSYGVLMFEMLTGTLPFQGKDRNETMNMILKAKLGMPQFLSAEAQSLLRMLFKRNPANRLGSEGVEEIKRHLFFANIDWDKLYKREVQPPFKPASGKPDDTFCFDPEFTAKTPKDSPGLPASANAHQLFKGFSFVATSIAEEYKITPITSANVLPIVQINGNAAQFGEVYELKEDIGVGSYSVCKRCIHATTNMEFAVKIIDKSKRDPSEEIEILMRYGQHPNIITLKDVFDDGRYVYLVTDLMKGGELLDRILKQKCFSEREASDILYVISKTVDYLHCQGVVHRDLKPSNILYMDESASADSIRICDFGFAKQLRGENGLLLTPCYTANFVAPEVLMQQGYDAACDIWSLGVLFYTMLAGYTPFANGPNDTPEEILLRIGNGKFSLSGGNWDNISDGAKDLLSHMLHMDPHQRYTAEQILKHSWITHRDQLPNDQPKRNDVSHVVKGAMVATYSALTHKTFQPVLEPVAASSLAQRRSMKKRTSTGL
Sequence of Mitogen-activated protein kinase 10 (Homo sapiens) (P53779 whole entry): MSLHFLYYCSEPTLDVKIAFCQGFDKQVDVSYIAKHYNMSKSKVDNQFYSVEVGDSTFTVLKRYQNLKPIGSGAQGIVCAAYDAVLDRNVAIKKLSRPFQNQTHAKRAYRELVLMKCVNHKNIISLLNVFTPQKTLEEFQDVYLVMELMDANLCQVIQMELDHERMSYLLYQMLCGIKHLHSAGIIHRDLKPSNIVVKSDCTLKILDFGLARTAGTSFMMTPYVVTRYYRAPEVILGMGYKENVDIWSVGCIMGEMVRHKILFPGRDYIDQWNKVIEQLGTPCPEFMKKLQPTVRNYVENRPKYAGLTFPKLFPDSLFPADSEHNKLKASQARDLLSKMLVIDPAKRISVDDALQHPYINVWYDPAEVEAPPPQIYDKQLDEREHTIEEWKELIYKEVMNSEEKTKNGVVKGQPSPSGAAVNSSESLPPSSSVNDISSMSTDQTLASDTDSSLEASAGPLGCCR
Sequence of Tyrosine-protein kinase receptor UFO (Homo sapiens) (P30530 whole entry): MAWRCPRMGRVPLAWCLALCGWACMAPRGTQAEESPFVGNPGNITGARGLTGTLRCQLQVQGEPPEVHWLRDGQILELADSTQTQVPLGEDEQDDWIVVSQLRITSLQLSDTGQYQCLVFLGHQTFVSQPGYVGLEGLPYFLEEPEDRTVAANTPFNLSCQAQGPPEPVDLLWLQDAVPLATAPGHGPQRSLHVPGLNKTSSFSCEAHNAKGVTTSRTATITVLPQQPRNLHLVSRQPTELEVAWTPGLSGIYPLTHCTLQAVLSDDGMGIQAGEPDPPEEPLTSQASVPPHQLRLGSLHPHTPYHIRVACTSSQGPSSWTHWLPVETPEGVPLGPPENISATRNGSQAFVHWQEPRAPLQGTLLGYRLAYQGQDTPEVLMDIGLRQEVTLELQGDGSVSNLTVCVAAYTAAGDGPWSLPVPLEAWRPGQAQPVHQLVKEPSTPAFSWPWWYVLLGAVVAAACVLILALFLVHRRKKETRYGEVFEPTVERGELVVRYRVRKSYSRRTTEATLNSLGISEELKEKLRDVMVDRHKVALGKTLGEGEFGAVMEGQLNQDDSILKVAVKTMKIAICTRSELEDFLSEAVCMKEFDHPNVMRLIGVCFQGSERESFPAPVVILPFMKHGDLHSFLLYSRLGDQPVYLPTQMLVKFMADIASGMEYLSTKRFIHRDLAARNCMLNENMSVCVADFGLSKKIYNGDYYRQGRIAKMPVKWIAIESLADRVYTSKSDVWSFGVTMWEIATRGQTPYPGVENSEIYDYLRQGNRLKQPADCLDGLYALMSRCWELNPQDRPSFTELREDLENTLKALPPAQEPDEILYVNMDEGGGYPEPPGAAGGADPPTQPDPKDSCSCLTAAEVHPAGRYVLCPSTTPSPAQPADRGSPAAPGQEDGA
Sequence of Tyrosine-protein kinase Fyn (Homo sapiens) (P06241 2-537 limits assumed): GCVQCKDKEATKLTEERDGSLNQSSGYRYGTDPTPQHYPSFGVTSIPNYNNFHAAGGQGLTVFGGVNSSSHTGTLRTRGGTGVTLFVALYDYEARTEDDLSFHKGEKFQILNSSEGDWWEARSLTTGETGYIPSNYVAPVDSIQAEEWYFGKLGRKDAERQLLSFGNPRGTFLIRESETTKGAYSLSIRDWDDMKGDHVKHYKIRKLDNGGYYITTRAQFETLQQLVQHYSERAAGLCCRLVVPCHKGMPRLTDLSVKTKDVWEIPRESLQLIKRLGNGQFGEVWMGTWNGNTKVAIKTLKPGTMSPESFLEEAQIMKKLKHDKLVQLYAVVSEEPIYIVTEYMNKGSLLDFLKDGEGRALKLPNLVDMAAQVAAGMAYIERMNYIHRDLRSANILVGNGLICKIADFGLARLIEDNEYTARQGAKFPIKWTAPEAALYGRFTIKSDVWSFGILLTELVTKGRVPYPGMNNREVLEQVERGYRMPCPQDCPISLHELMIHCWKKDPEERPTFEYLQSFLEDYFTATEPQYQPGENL
Sequence of Tyrosine-protein kinase ITK/TSK (Homo sapiens) (Q08881 whole entry): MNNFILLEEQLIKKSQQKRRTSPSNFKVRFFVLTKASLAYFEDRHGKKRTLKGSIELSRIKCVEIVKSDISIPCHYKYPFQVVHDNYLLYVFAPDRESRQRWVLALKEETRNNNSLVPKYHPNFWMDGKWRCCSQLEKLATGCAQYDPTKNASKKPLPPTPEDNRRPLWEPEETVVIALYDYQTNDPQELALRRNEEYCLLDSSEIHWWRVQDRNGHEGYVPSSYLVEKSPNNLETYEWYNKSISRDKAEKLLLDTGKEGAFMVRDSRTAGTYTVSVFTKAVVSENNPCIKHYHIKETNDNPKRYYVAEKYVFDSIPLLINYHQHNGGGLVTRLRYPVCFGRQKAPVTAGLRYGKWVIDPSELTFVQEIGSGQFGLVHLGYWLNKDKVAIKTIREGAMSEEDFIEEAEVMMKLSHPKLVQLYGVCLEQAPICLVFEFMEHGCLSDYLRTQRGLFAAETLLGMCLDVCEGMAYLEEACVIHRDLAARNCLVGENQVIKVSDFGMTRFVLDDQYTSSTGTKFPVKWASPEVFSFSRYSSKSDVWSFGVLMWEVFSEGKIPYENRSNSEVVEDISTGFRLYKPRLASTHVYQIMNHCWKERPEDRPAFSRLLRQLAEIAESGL
Sequence of Tyrosine-protein kinase Lck (Homo sapiens) (P06239 2-509 limits assumed): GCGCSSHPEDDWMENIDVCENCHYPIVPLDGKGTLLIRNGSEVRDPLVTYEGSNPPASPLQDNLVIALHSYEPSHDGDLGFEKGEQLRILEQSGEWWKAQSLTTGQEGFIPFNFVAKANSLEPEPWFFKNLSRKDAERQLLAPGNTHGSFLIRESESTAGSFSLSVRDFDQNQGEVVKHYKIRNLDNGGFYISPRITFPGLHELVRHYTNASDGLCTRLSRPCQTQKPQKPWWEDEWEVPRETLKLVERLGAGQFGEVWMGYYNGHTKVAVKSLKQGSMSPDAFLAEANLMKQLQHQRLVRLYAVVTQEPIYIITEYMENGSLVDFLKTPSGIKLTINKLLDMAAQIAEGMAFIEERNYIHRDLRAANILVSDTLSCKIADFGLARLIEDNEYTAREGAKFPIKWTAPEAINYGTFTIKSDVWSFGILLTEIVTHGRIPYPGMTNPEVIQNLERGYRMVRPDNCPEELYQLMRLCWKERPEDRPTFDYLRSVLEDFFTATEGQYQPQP
Sequence of Glycogen synthase kinase-3 alpha (Homo sapiens) (P49840 2-483 limits assumed): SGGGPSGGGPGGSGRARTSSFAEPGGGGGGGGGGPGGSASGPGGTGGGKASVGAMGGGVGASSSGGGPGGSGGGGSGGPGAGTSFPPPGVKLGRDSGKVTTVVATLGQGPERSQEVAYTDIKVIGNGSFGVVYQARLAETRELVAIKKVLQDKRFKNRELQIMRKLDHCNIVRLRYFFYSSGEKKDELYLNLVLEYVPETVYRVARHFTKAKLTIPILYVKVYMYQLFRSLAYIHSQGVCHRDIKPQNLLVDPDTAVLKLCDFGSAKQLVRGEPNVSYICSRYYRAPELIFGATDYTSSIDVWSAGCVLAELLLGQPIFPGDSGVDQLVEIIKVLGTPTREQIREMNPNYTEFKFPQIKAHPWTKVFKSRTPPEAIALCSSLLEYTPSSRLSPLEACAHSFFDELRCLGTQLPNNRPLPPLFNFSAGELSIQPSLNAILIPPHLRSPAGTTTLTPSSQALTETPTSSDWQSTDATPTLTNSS

Cc1cc(-c2cnn(C)c2)cc(-c2cnc(N)c(C(=O)N[C@H]3C4CC5CC3C[C@@](O)(C5)C4)n2)c1
IC50 (LAD2 [1]): 0.15 µM

Cn1cc(-c2cccc(-c3cnc(N)c(C(=O)NC(C)(C)C4CCNCC4)n3)c2)cn1
IC50 (LAD2 [1]): 0.55 µM

Nc1ncc(-c2cccc(-c3cnn(CCO)c3)c2)nc1C(=O)N[C@H]1C2CC3CC1C[C@@](O)(C3)C2
IC50 (LAD2 [1]): 0.12 µM

COc1cc(-c2cnn(C)c2)cc(-c2cnc(N)c(C(=O)N[C@H]3C4CC5CC3C[C@@](O)(C5)C4)n2)c1
IC50 (LAD2 [1]): 0.14 µM

CC(C)(NC(=O)c1nc(-c2cccc(OC(F)(F)F)c2)cnc1N)C1CCNCC1
IC50 (LAD2 [1]): 1.1 µM

Nc1ncc(-c2cccc(-c3cnn(CC(=O)O)c3)c2)nc1C(=O)N[C@H]1C2CC3CC1C[C@@](O)(C3)C2
inhibition at 1 µM (LAD2 [2]): 43%

Nc1ccc(-c2cccc(-c3cnc(N)c(C(=O)N[C@H]4C5CC6CC4C[C@@](O)(C6)C5)n3)c2)cn1
IC50 (LAD2 [1]): 0.18 µM

NC(=O)Cn1cc(-c2cccc(-c3cnc(N)c(C(=O)N[C@H]4C5CC6CC4C[C@@](O)(C6)C5)n3)c2)cn1
IC50 (LAD2 [1]): 0.16 µM

COCCn1cc(-c2cccc(-c3cnc(N)c(C(=O)N[C@H]4C5CC6CC4C[C@@](O)(C6)C5)n3)c2)cn1
IC50 (LAD2 [1]): 0.18 µM

CC(C)(NC(=O)c1nc(-c2ccc3c(c2)NC(=O)C3)cnc1N)C1CCNCC1
inhibition at 1 µM (LAD2 [2]): 10%

NCCn1cc(-c2cccc(-c3cnc(N)c(C(=O)N[C@H]4C5CC6CC4C[C@@](O)(C6)C5)n3)c2)cn1
IC50 (LAD2 [1]): 1 µM

CCn1cc(-c2cccc(-c3cnc(N)c(C(=O)N[C@H]4C5CC6CC4C[C@](O)(C6)C5)n3)c2)cn1
IC50 (LAD2 [1]): 0.18 µM

Nc1ncc(-c2cccc(-c3cnn(CC(F)(F)F)c3)c2)nc1C(=O)N[C@H]1C2CC3CC1C[C@@](O)(C3)C2
IC50 (LAD2 [1]): 0.14 µM

CC(C)(NC(=O)c1nc(-c2cccc3cn[nH]c23)cnc1N)C1CCNCC1
inhibition at 1 µM (LAD2 [2]): 48%

CC(C)(NC(=O)c1nc(-c2cccc(-c3ccc(N)nc3)c2)cnc1N)C1CCNCC1
IC50 (LAD2 [1]): 0.56 µM | Papp B→A [3]: 23.8 nm/s

CC(C)n1cc(-c2cccc(-c3cnc(N)c(C(=O)N[C@H]4C5CC6CC4C[C@@](O)(C6)C5)n3)c2)cn1
IC50 (LAD2 [1]): 0.22 µM

COc1cccc(-c2cnc(N)c(C(=O)NC(C)(C)C3CCNCC3)n2)c1
IC50 (LAD2 [1]): 1.96 µM

Nc1ncc(-c2ccc3cn[nH]c3c2)nc1C(=O)N[C@H]1C2CC3CC1C[C@](O)(C3)C2
IC50 (LAD2 [1]): 0.4 µM

CS(=O)(=O)Nc1cccc(-c2cnc(N)c(C(=O)N3CCC(O)CC3)n2)c1
IC50 [4]: > 50 µM

CCCn1cc(-c2cccc(-c3cnc(N)c(C(=O)N[C@H]4C5CC6CC4C[C@@](O)(C6)C5)n3)c2)cn1
IC50 (LAD2 [1]): 0.17 µM

Nc1ncc(-c2cccc(-c3cnn(CCO)c3)c2)nc1C(=O)N[C@H]1C2CC3CC1C[C@](O)(C3)C2
IC50 (LAD2 [1]): 0.14 µM

Nc1ncc(-c2ccc3cn[nH]c3c2)nc1C(=O)N[C@H]1C2CC3CC1C[C@@](O)(C3)C2
IC50 (LAD2 [1]): 0.12 µM

Cn1cc(-c2cccc(-c3cnc(N)c(C(=O)N[C@H]4C5CC6CC4C[C@@](O)(C6)C5)n3)c2)cn1
IC50 [4]: 0.04 µM | IC50 (LAD2 [1]): 0.09 µM | solubility [5]: 0.025 mg/mL (≈ 56.2 µM) | logD [6]: 1.5 | IC50 [7]: 0.325 µM | Activity (CHO): Non-toxic | Papp A→B [8]: 280 nm/s | Papp B→A [3]: 130 nm/s | inhibition [9]: < 50% | inhibition [10]: < 50% | inhibition [11]: < 50% | inhibition [12]: < 50% | inhibition [13]: < 50% | inhibition [14]: < 50% | inhibition [15]: < 50% | inhibition [16]: < 50% | inhibition [17]: < 50% | inhibition [18]: < 50% | inhibition [19]: < 50% | inhibition [20]: < 50% | inhibition [21]: < 50% | inhibition [22]: < 50% | inhibition [23]: < 50% | inhibition [24]: < 50% | inhibition [25]: < 50% | inhibition [26]: < 50% | inhibition [27]: < 50% | inhibition [28]: < 50% | inhibition [29]: > 50% | inhibition [30]: > 50% | inhibition [31]: > 50% | inhibition [32]: > 50% | inhibition [33]: > 50% | inhibition [34]: > 50% | inhibition [35]: > 50% | inhibition [36]: > 50% | inhibition [37]: > 50% | inhibition [38]: > 50% | inhibition [39]: > 50% | inhibition [40]: > 50% | inhibition [41]: > 50% | inhibition [42]: > 50% | inhibition [43]: > 50% | inhibition [44]: > 50% | inhibition [45]: > 50% | inhibition [46]: > 50% | inhibition [47]: > 50% | inhibition [48]: > 50% | inhibition [49]: > 50% | inhibition [50]: > 50%

CC(C)(NC(=O)c1nc(-c2ccc3cn[nH]c3c2)cnc1N)C1CCNCC1
IC50 (LAD2 [1]): 0.86 µM

Cn1cc(-c2cccc(-c3cnc(N)c(C(=O)N[C@H]4C5CC6CC4C[C@](O)(C6)C5)n3)c2)cn1
IC50 [4]: 0.02 µM | IC50 (LAD2 [1]): 0.12 µM

COc1cncc(-c2cccc(-c3cnc(N)c(C(=O)NC(C)(C)C4CCNCC4)n3)c2)c1
inhibition at 1 µM (LAD2 [2]): 65%

Nc1ncc(-c2cccc(-c3cn[nH]c3)c2)nc1C(=O)N[C@H]1C2CC3CC1C[C@@](O)(C3)C2
IC50 (LAD2 [1]): 0.1 µM

CCn1cc(-c2cccc(-c3cnc(N)c(C(=O)N[C@H]4C5CC6CC4C[C@@](O)(C6)C5)n3)c2)cn1
IC50 (LAD2 [1]): 0.11 µM
